Screens as filed in PubChem BioAssay.
Shown are actives, neighbours in structure and some others; about 4.6% of the full set was active somewhere.
CHO parental Ca = signal in parental CHO cells, OX1R antagonist counter-screen; parental CHO-K1, ATP-induced calcium, Fluo-8 fluorescence; inhibition, % at 5.6 µM; 330,000 compounds, 0.63% hits;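 active = inhibition above that plate's mean sample inhibition plus 3 SD, cut at about 26% in these data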
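Test system: untransfected parental CHO cell line; also added: ATP stimulus; dosing: 5.6 µM, single dose; signal: calcium-sensitive Fluo-8 fluorescence; measure: percent inhibition of ATP-evoked calcium rise, normalized to controls; benchmarks: low control ATP plus DMSO, high control DMSO only; replication: one well per compound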
OX1R antag-1 = blocks the human orexin 1 receptor; O43613; OX1R-expressing cells, FRET antagonist read-out; inhibition, % at 6.6 µM; 330,000 compounds, 1.8% hits; in the data active = inhibition mostly above about 38%, no sharp cut-off; inactive = mostly below about 40%
OX1R antag-2 = blocks the human orexin 1 receptor; O43613; inhibition, % at 5 µM; 330,000 compounds, 0.43% hits; AID 434989; CHO/OX1R cells, Fluo-8 calcium fluorescence, orexin A;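 active = inhibition above its plate's threshold, mean inhibition of all tested compounds on the plate plus 3 SD, cut at about 37% in these data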
GPR7 antagonist = human neuropeptides B/W receptor 1 antagonism. 290,000 compounds, 1.1% hits. inhibition, % at 4.4 µM. GPR7-expressing cells, fluorescence antagonist assay. AID 1861. P48145; in the data active = inhibition above about 16%, passing the limit was not always enough;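 also: cells stimulated with the agonist NPW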
TAAR1 antag = antagonists of human TAAR1 | 360,000 compounds, 1.5% hits | Q96RJ0 | inhibition, % at 3 µM | CHO RD-HGA16 TAAR1, Fluo-8 calcium fluorescence, antagonist;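 active = inhibition above a per-plate cutoff, the mean inhibition of test compounds on that plate plus 3 SD, cut at about 49% in these data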
Target sequence (Q96RJ0 whole entry, looked up): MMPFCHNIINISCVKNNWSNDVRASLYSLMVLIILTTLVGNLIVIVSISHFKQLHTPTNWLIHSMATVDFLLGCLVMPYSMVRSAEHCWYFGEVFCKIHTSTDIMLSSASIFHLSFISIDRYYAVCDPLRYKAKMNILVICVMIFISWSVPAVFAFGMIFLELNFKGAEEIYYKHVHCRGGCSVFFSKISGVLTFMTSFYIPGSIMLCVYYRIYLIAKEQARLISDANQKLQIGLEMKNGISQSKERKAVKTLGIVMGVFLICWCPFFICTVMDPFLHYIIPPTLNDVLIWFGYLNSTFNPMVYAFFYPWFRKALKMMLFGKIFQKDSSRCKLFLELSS
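Test system – hTAAR1-expressing CHO RD-HGA16 cells, Gα16-coupled · Reagent – β-PEA at EC80 concentration, post-compound challenge · Compound dosing – 3 µM, single point · Timing – 140 s kinetic read after compound, 140 s after agonist · Detection – Fluo-8 intracellular calcium dye fluorescence, real-time kinetic reads · Control set – DMSO and EC80 PEA controls · Repeats – n of 1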
TAAR1 agonist = human TAAR1 agonism | CHO RD-HGA16 TAAR1, Fluo-8 calcium fluorescence; vehicle wells 0%, saturating PEA agonist 100% | activation, % at 3 µM | 360,000 compounds, 0.99% hits | AID 624467;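 active = activation above the mean activation of all test compounds in the run plus 3 SD, cut at about 38% in these data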
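System: CHO RD-HGA16 cells carrying human TAAR1 plus Gα16; Incubation: 17-24 h seeding, 75 min 37 °C dye, 30 min RT; Measured by: Fluo-8 fluorescence, 5 s baseline then 140 s kinetic read; Control set: DMSO and PEA EC100; Replication: single well for each compound.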
Large screens that a line does not name were inactive.

COc1ccc(N2CCN(C(=O)CCCCCn3c(=S)[nH]c4ccc(N5CCOCC5)cc4c3=O)CC2)cc1	TAAR1 antag 56 (no result: CHO parental Ca, OX1R antag-1, OX1R antag-2, GPR7 antagonist)
Cc1noc(C)c1CN1C(=O)c2ccc([N+](=O)[O-])cc2C1=O	OX1R antag-1 52.9
CCn1ncc(CN2CCCC(C(=O)Nc3cccc(-c4cc5ccccc5[nH]4)c3)C2)c1C (stereo unspecified)	TAAR1 agonist 41
CCc1nnc(N/N=C/c2cc(C)c(C)cc2C)n1N	none (no result: CHO parental Ca, OX1R antag-1, OX1R antag-2)
Cc1cc(/C=C2\SC(=S)N(Cc3ccco3)C2=O)c(C)n1-c1ccccc1	none
CCOC(=O)N(C)[C@H]1C[C@H]2c3[nH]c4c(-c5ccccc5)cccc4c3CCN2C(=O)[C@H]1[C@H](C)O	none (no result: CHO parental Ca, OX1R antag-1, OX1R antag-2, GPR7 antagonist)
CCOc1ccccc1-n1nnnc1SCC(=O)O	none
CC(=O)c1ccc(N2CCC(c3cc(-c4ccc(Cl)cc4)n[nH]3)CC2)c([N+](=O)[O-])c1	CHO parental Ca 43 (no result: TAAR1 antag, TAAR1 agonist)
N/C(Cc1cccc2ccccc12)=N\OC(=O)c1cccs1	none (no result: TAAR1 antag, TAAR1 agonist)
COc1ccc(-c2nc3cc([N+](=O)[O-])ccc3o2)cc1	none
O=C(/C=C/c1ccc(Cl)c([N+](=O)[O-])c1)Nc1cccnc1	OX1R antag-1 54
CN(C)S(=O)(=O)c1cccc(NC(=O)c2cc(-c3cccs3)nc3ccccc23)c1	TAAR1 antag 64.5
CCOc1cccc(NC(=O)/C(C#N)=C\c2cn(CC(=O)O)c3ccccc23)c1	OX1R antag-1 55.2
Cc1cc(NC(=O)COC(=O)CCNS(=O)(=O)c2cccc(C(F)(F)F)c2)no1	none
COc1ccc(C2CC(=O)C(c3cc(OC)c(OC)c(OC)c3)=CN2Cc2ccccc2)cc1 (stereo unspecified)	none (no result: CHO parental Ca, OX1R antag-1, OX1R antag-2, GPR7 antagonist)
COc1cc(OC)cc(C(=O)N[C@H](C(=O)OCC(=O)Nc2cccc(F)c2)C(C)C)c1	GPR7 antagonist 21
CCOC(=O)Cc1csc(SCC(=O)Nc2cc(Cl)ccc2Oc2ccccc2)n1	CHO parental Ca 62, OX1R antag-2 61, TAAR1 antag 88
CC(C)CNC(=O)C1(C)CCCN1Cc1ccc(OC(F)(F)F)cc1 (stereo unspecified)	none (no result: CHO parental Ca, OX1R antag-1, OX1R antag-2, GPR7 antagonist)
Cc1cc(C)c(S(=O)(=O)N(CC(=O)N2CCCC2)C2CCCCC2)c(C)c1	GPR7 antagonist 15.6
COCCN(CCOC)Cc1cc(=O)oc2ccc3ccccc3c12	none (no result: CHO parental Ca, OX1R antag-1, OX1R antag-2, GPR7 antagonist)
OC(COc1ccc(Br)cc1)CN1CCC(Cc2ccccc2)CC1 (stereo unspecified)	TAAR1 agonist 42
C=CCN(CC=C)S(=O)(=O)c1ccc(NC(=O)COc2ccccc2OC)cc1	CHO parental Ca 38
CCCCCC(=O)N1C[C@@H](n2cc(C3CC3)nn2)[C@H](O)C[C@@H]1c1ccc(OC)cc1	none (no result: CHO parental Ca, OX1R antag-1, OX1R antag-2, GPR7 antagonist)
CC(=O)NC(NC(=S)Nc1ccc(S(N)(=O)=O)cc1)C(Cl)(Cl)Cl (stereo unspecified)	none
Cc1nc(N)nc(N/N=C/c2ccccc2)n1	none
Cc1cccc(C)c1NC(=O)C(c1ccnc2ccccc12)N1CCN(C)CC1 (stereo unspecified)	none (no result: CHO parental Ca, OX1R antag-1, OX1R antag-2, GPR7 antagonist)
O=C(Nc1cccc(S(=O)(=O)N2CCCCC2)c1)c1ccc(S(=O)(=O)C(F)F)cc1	TAAR1 antag 53
COCCCNCCCCOc1ccc(Br)cc1C	TAAR1 agonist 41
CC(OC(=O)c1ccc(OCC2CCCO2)cc1)C(=O)N(C)Cc1ccccc1 (stereo unspecified)	none (no result: GPR7 antagonist)
COc1cc2nc(N(CCCN(C)C)C(=O)c3ccc(S(=O)(=O)N4CCc5ccccc54)cc3)sc2cc1OC	TAAR1 agonist 39.9 (no result: GPR7 antagonist)
OCCSc1nc(-c2ccccc2)nc2ccc(F)cc12	OX1R antag-1 47.2
CC(=O)N1CC(C)Sc2ccc(S(=O)(=O)NCCc3ccc(C)cc3)cc21 (stereo unspecified)	none
O=S(=O)(c1cccc2nsnc12)N1CCNCC1	OX1R antag-1 55
CCc1ccccc1N(C)S(=O)(=O)c1ccc2[nH]cc(C(=O)N3CCc4ccccc43)c(=O)c2c1	TAAR1 antag 57
